{"data": "Results gathered from unrelated publications", "cell line": "U-251", "observed": "cell growth or viability", "note": "Compare with care: the assays were run in different laboratories."}
{"Structure (SMILES)": "COc1cccc(Oc2ccccc2NC(=O)CNC(=O)c2cccc3ccccc23)c1", "method": "SRB", "time": "48 h", "measurement": "GI50", "result": "240 nM"}
{"Structure (SMILES)": "COc1nc(OCc2cccc(-c3ccccc3)c2C)ccc1CNCCNC(C)=O", "method": "MTT", "measurement": "IC50", "result": "4.3 µM"}
{"Structure (SMILES)": "Cc1cc(NC(=O)c2cccc3cc(-c4cccc5[nH]nc(N)c45)ccc23)ccc1F", "method": "CCK-8", "time": "72 h", "measurement": "IC50", "result": "> 20 µM"}
{"Structure (SMILES)": "COc1ccc(C(=O)/C=C/c2cccnc2)cc1S(N)(=O)=O", "method": "SRB", "concentration": "10 µM", "measurement": "inhibition", "result": "89%"}
{"Structure (SMILES)": "COc1cc(-c2ccc(-c3ccc(C(=N)N)nc3)s2)cc(OC)c1OC", "method": "SRB", "measurement": "GI50", "result": "1740 nM"}
{"Structure (SMILES)": "O=C1Nc2ccccc2C1=NNc1nnc2n1N=C(c1ccccc1)CS2", "method": "SRB", "concentration": "10 µM", "measurement": "inhibition", "result": "50%"}
{"Structure (SMILES)": "COc1ccc(-c2ccc(-c3ccc(C(=N)N)nc3)s2)cc1", "method": "SRB", "measurement": "GI50", "result": "1810 nM"}
{"Structure (SMILES)": "COc1ccc(C(=O)/C=C/c2cccc(Br)c2)cc1S(N)(=O)=O", "method": "SRB", "concentration": "10 µM", "measurement": "inhibition", "result": "198%"}
{"Structure (SMILES)": "CC(=O)O[C@H]1C(=O)[C@@]2(C)[C@H]([C@H](OC(=O)c3ccccc3)[C@]3(O)C[C@H](OC(=O)[C@H](O)[C@@H](NC(=O)c4ccccc4)c4ccccc4)C(C)=C1C3(C)C)[C@]1(OC(C)=O)CO[C@@H]1C[C@@H]2O", "measurement": "IC50", "result": "0.5 µg/mL"}
